Assay [1] relates to Plasmodium berghei. Kind of assay: Antimalarial activity against schizonts of chloroquine-sensitive Plasmodium berghei ANKA 2.34 assessed as chemosuppression of schizont numbers at 200 uM after 16 hrs relative to control. Format: functional. The procedure, abridged:
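Peptides in PBS with 0.1% DMSO and 5% ethanol were incubated with P. berghei cultures for 16 h at 37 °C, with chloroquine as positive control. Schizonts per 2000 erythrocytes were counted on smears from 0.5 mL culture samples, in duplicate and averaged. Reduction in schizont number is expressed against drug-free control cultures.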

The test system of assay [2] is Plasmodium berghei. Nature of the assay: Antimalarial activity against schizonts of chloroquine-sensitive Plasmodium berghei ANKA 2.34 after 16 hrs. To be noted: ANKA 2.34, 16 h. Format: functional, organism-based. The procedure, abridged: (§1)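 P. berghei cultures were exposed to peptides in PBS with 0.1% DMSO and 5% ethanol for 16 h at 37 °C, with chloroquine as positive control. Smears were made from 0.5 mL culture samples and schizonts counted per 2000 erythrocytes. Four concentrations were each run in duplicate and averaged. IC50 is the concentration giving 50% fewer schizonts than drug-free controls, extrapolated from the concentration–response curve.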

For assay [3], the system named is Plasmodium berghei. Nature of the assay: Antimalarial activity against Plasmodium berghei. Format: functional, organism-based. The essentials: as §1

Where a SMILES comes first, the peptide text is derived from it. [ ]: non-standard residue; d: D form. The star is where a group is joined. ξ: configuration not given here. Boc = CC(C)(C)OC(=O)*; ξOrn = NCCCC(N)C(=O)O; OtBu = CC(C)(C)O*; Sar = CNCC(=O)O

In general, IC50 refers to the concentration that inhibits the measured activity by half.

Consider `COC(=O)CN(C)C(=O)[C@H](Cc1ccccc1)NC(=O)OC(C)(C)C` (Boc-Phe-[Sar]-OMe), for which the Activity in the assay with Plasmodium berghei [1] was found to be 79.41%. Also, it took 3.63 µM to reach half-maximal inhibition in the assay with Plasmodium berghei [2] (IC50).
With `NCCCC(NC(=O)[C@H](Cc1ccccc1)NC(=O)C(CCCN)NC(=O)[C@@H](N)Cc1ccccc1)C(=O)O` (stereo not given in full) (H-F[ξOrn]F[ξOrn]-OH), 2500 nM corresponded to half-maximal inhibition with Plasmodium berghei [3] (IC50).
On to `CC(C)(C)OC(=O)N[C@@H](CCCNC(=O)OCc1ccccc1)C(=O)N[C@@H](Cc1ccccc1)C(=O)OC(C)(C)C`, for which the Activity in the assay on Plasmodium berghei [1] stood at 35.29%. In the assay with Plasmodium berghei [2], this compound gave an IC50 of over 200 µM.
The corresponding values for `CC(C)[C@H](NC(=O)OC(C)(C)C)C(=O)N[C@H](C(=O)OC(C)(C)C)C(C)C` (Boc-Val-Val-OtBu) are 77.64% and 2.81 µM.
For `CC(C)[C@@H]1NC(=O)[C@H](C(C)C)NC1=O`, in the assay on Plasmodium berghei [1], the Activity was found to be 87.18%. In the assay with Plasmodium berghei [2], this compound registered a concentration for half-maximal inhibition (IC50) of 2.45 µM.
In the assay with Plasmodium berghei [3], `NCCCC[C@H](N)C(=O)N[C@@H](Cc1ccccc1)C(=O)N[C@@H](Cc1ccccc1)C(=O)NC(CCCN)C(=O)O` (stereo not given in full) (H-KFF[ξOrn]-OH) gave an IC50 of 2500 nM.
As for `CC(C)[C@H](NC(=O)CNC(=O)OC(C)(C)C)C(=O)OC(C)(C)C` (Boc-Gly-Val-OtBu), in the assay with Plasmodium berghei [1], the Activity came to 59.55%. In the assay on Plasmodium berghei [2], this compound registered an IC50 of 3.16 µM.
For `CC(C)(C)OC(=O)NCC(=O)N[C@@H](Cc1ccccc1)C(=O)OC(C)(C)C` (Boc-Gly-Phe-OtBu) the same measures were 54.26% and 164 µM.
On to `CCN(CC)CCCC(C)Nc1ccnc2cc(Cl)ccc12` (stereo not given) [CHLOROQUINE], for which, in the assay on Plasmodium berghei [1], the Activity was found to be 100%. Further, inhibition in the assay with Plasmodium berghei [2] was half-maximal at 0.06 µM (IC50).
Take `O=C1N[C@@H](Cc2ccccc2)C(=O)N[C@H]1Cc1ccccc1`: in the assay with Plasmodium berghei [1], the Activity is reported as 84.33%. In addition, inhibition in the assay with Plasmodium berghei [2] was half-maximal at 2.54 µM (IC50).
Turning to `CC(C)[C@@H]1NC(=O)[C@H](CCCNC(=O)OCc2ccccc2)NC1=O`, the Activity with Plasmodium berghei [1] was found to be 69.23%. The compound further showed a concentration for half-maximal inhibition (IC50) with Plasmodium berghei [2] of 66 µM.
Regarding `CC(C)(C)OC(=O)N[C@@H](Cc1ccccc1)C(=O)N[C@@H](Cc1ccccc1)C(=O)OC(C)(C)C` (Boc-Phe-Phe-OtBu), in the assay on Plasmodium berghei [1], the Activity stood at 55.73%. Also, in the assay with Plasmodium berghei [2], the 50% inhibitory concentration (IC50) turned out to be 112 µM.
For the compound `COC(=O)[C@H](Cc1ccccc1)NC(=O)[C@H](CCCNC(=O)OCc1ccccc1)NC(=O)OC(C)(C)C`, the Activity in the assay with Plasmodium berghei [1] came to 40%. Besides, the IC50 in the assay on Plasmodium berghei [2] was over 200 µM.
In the case of `COC(=O)[C@@H](NC(=O)[C@@H](CCCNC(=O)OCc1ccccc1)NC(=O)OC(C)(C)C)C(C)C`, the Activity with Plasmodium berghei [1] was 57.2%. In addition, inhibition with Plasmodium berghei [2] was half-maximal at 3.05 µM (IC50).
The corresponding values for `CC(C)[C@@H]1NC(=O)CNC1=O` are 88.03% and 3.23 µM.
On to `CN(CC(=O)OC(C)(C)C)C(=O)[C@H](Cc1ccccc1)NC(=O)OC(C)(C)C` (Boc-Phe-[Sar]-OtBu), for which, in the assay on Plasmodium berghei [1], the Activity came out at 79.41%. This compound also had an IC50 with Plasmodium berghei [2] of 3.38 µM.
For `O=C1CNC(=O)[C@H](Cc2ccccc2)N1` the same measures were 70.37% and 4.26 µM.
`CC(C)[C@@H]1NC(=O)[C@H](CCCCNC(=O)OCc2ccccc2)NC1=O`: the Activity in the assay with Plasmodium berghei [1] was found to be 79.2%. Also, it took 3.12 µM to reach half-maximal inhibition with Plasmodium berghei [2] (IC50).
As for `O=C(NCCC[C@@H]1NC(=O)[C@H](Cc2ccccc2)NC1=O)OCc1ccccc1`, in the assay with Plasmodium berghei [1], the Activity is listed as 72.93%. This compound also had a half-inhibitory concentration (IC50) with Plasmodium berghei [2] of 123 µM.
For `CC(C)[C@H](NC(=O)[C@H](CCCNC(=O)OCc1ccccc1)NC(=O)OC(C)(C)C)C(=O)OC(C)(C)C` the same measures were 55.73% and 33.9 µM.
Take `CC(C)[C@@H]1NC(=O)[C@H](Cc2ccccc2)NC1=O`: the Activity with Plasmodium berghei [1] turned out to be 61.07%. The compound further showed an IC50 in the assay on Plasmodium berghei [2] of 3.89 µM.
Turning to `CC(C)[C@@H]1NC(=O)[C@@H](CCCNC(=O)OCc2ccccc2)NC1=O`, the Activity in the assay with Plasmodium berghei [1] was found to be 70.08%. The compound further registered an IC50 in the assay on Plasmodium berghei [2] of 3.09 µM.
For `CC(C)[C@H](NC(=O)[C@@H](CCCNC(=O)OCc1ccccc1)NC(=O)OC(C)(C)C)C(=O)OC(C)(C)C` the same measures were 72.64% and 2.78 µM.
For `CN1CC(=O)N[C@@H](Cc2ccccc2)C1=O` the same measures were 83.76% and 2.26 µM.
On to `CC(C)[C@H](NC(=O)[C@H](Cc1ccccc1)NC(=O)OC(C)(C)C)C(=O)OC(C)(C)C` (Boc-Phe-Val-OtBu), for which the Activity in the assay with Plasmodium berghei [1] was determined as 77.94%. Moreover, the 50% inhibitory concentration (IC50) in the assay on Plasmodium berghei [2] was determined as 3.23 µM.
As to `CC(C)[C@H](NC(=O)OC(C)(C)C)C(=O)N[C@@H](Cc1ccccc1)C(=O)OC(C)(C)C` (Boc-Val-Phe-OtBu), the Activity in the assay with Plasmodium berghei [1] stood at 73.08%. Besides, inhibition with Plasmodium berghei [2] was half-maximal at 7.07 µM (IC50).
